Compound activity as filed in PubChem BioAssay.
RGS4-Gao reg: modulators of RGS4 binding to Galphao, primary screen, biochemical, multiplexed bead flow cytometry; Guanine nucleotide-binding protein G(o) subunit alpha (Homo sapiens), P09471; actives lie on both sides; binding response (% of control), % at 10 µM; hit rate 0.33% among 220,000; AID 1415, 2008; in the data active means binding response below about 49% or above about 150%; inactive means in between;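 further: fluorescent Galphao activated with aluminum fluoride binding bead-coupled RGS4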
RGS16-Gao: modulators of RGS16 binding to Galphao, primary screen, biochemical, human proteins, multiplexed bead flow cytometry | bead-based flow cytometry RGS16-Galphao binding, fluorescence; actives lie on both sides | binding response (% of control), % at 10 µM | hit rate 0.38% among 220,000 | AID 1441, 2008;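 further: Galphao activated by GDP with aluminum fluoride before binding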
ABCB1 block: ABCB1 efflux pump inhibitors, primary screen, cell-based, multiplex, flow cytometry, ABCG2 counter-screen; ATP-dependent translocase ABCB1 (Homo sapiens), P08183; CCRF-Adr cells, JC-1 efflux; inhibition, % at 6.6 µM; AID 1326, 2008; hit rate 0.067% among 190,000; in the data active means inhibition above about 40%;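 further: 0% = vehicle and 100% = reference inhibitor; higher value means more JC-1 retained so stronger ABCB1 efflux block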
RGS7-Gao: RGS7-Galphao binding modulators, primary screen, biochemical, multiplexed bead flow cytometry; AID 1439, 2008; Guanine nucleotide-binding protein G(o) subunit alpha (Homo sapiens), P09471; actives lie on both sides; hit rate 0.35% among 220,000; binding response (% of control), % at 10 µM; in the data active means binding response below about 49% or above about 150%; inconclusive means no clear call, values can overlap the other calls; inactive means in between;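 further: fluorescent Galphao held in activated GDP-AlF4 state binding bead-coupled RGS7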
ABCG2 block: ABCG2 efflux pump inhibitors, primary screen, multiplex with ABCB1, IgMXP3 cells, flow cytometry; Broad substrate specificity ATP-binding cassette transporter ABCG2 (Homo sapiens), Q9UNQ0; JC-1 efflux; inhibition, % at 6.6 µM; hit rate 0.1% among 190,000; AID 1325, 2008;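 active means inhibition above 80%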;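 further: 0% = DMSO and 100% = nicardipine control wells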
Target sequence (Q9UNQ0 whole entry, looked up): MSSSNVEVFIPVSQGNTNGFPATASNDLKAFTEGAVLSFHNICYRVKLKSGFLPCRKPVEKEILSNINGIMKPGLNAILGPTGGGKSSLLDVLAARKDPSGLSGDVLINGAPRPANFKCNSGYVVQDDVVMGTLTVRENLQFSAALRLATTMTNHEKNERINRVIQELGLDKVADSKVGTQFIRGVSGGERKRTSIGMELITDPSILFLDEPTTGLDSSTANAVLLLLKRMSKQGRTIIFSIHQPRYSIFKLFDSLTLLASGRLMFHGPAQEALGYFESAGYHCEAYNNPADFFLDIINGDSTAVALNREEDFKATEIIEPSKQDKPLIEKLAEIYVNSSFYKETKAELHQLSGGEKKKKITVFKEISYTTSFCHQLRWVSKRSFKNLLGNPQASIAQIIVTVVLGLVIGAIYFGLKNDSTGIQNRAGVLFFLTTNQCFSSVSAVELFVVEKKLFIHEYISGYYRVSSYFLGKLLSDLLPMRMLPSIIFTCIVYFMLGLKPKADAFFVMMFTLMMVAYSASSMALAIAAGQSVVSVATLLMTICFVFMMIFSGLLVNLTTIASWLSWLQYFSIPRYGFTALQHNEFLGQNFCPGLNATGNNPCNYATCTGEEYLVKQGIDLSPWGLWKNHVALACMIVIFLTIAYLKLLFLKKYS
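Test system: ABCG2 IgMXP3 and barcoded ABCB1 CCRF-Adr cell mix; Schedule: cells with compound and JC-1, 10 min at 25 °C, rotating, no wash; Technique: flow cytometry of retained JC-1 fluorescence; Measure: % inhibition of efflux relative to nicardipine and DMSO; Controls: nicardipine high and DMSO low controls.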
RGS8-Gao reg: RGS8-Galphao binding modulators, primary screen, biochemical, multiplexed bead flow cytometry; response (percent of control binding), % at 10 µM; actives lie on both sides; Guanine nucleotide-binding protein G(o) subunit alpha (Homo sapiens), P09471; hit rate 0.34% among 220,000; in the data active means response below about 60% or above about 140%; inactive means in between;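 further: Galphao activated as the GDP aluminium fluoride complex binding bead-coupled RGS8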
RGS-Gao: modulators of RGS–Galpha-o binding, primary screen, biochemical, multiplexed beads, flow cytometry, RGS4/7/8/16/19; shares compounds with RGS16-Gao; multiplexed bead flow cytometry; RGS4–Galpha-o binding response, % at 10 µM; hit rate 99% among 1,600;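 further: fluorescently labeled Galpha-o bound to GDP with aluminium fluoride binding biotinylated RGS beads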
Biotin-avidin: disruption of biotin probe capture by avidin, counter-screen for RGS protein interaction modulators, biochemical, flow cytometry, bead-based. inhibition, % at 10 µM. 1,700 tested, under 10 active. streptavidin beads, fluorescein-biotin binding. shares compounds with RGS16-Gao;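 active means inhibition above 50%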;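 further: median green fluorescence of gated singlet beads compared with DMSO control wells; 0% = DMSO wells and 100% = complete loss of bead fluorescence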
RGS8-Gao confirm: RGS8-Galphao binding modulators, confirmation, biochemical, multiplexed bead flow cytometry, single concentration | shares compounds with RGS16-Gao | bead-based flow cytometry RGS8-Galphao binding, fluorescence; actives lie on both sides | binding response (% of control), % at 10 µM | hit rate 3% among 1,700; in the data active means binding response below about 72% or above about 130%; inactive means in between;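 further: Galphao activated as GDP AlF4 complex before binding bead RGS8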
RGS7-Gao single: RGS7-Galphao binding modulators, confirmation, biochemical, multiplexed bead flow cytometry, single concentration; shares compounds with RGS16-Gao; response (percent of control binding), % at 10 µM; hit rate 7.8% among 1,700; bead-based flow cytometry RGS7-Galphao binding; actives lie on both sides; AID 1837, 2009; in the data active means response below about 75% or above about 130%; inactive means in between;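 further: fluorescent Galphao activated with GDP and aluminum fluoride binding bead-coupled RGS7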
RGS16-Gao single: modulators of RGS16-Galphao protein binding, confirmation, biochemical, single concentration, multiplexed bead flow cytometry | shares compounds with RGS16-Gao | bead-based flow cytometry; actives lie on both sides | response (% of control binding), % at 10 µM | hit rate 4% among 1,700 | AID 1838, 2009; in the data active means response below about 74% or above about 130%; inactive means in between;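 further: Galphao activated as the GDP aluminium fluoride complex binding bead-coupled RGS16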
RGS4-Gao single: modulators of RGS4-Galphao protein binding, confirmation, biochemical, single concentration, multiplexed bead flow cytometry; shares compounds with RGS16-Gao; actives lie on both sides; binding response (% of control), % at 10 µM; hit rate 4% among 1,700; AID 1840, 2009; in the data active means binding response below about 74% or above about 130%; inactive means in between
RGS19-Gao single: regulators of RGS19-Galphao binding, confirmation, biochemical, single point, multiplexed bead flow cytometry; shares compounds with RGS16-Gao; bead-based flow cytometry RGS19-Galphao binding; actives lie on both sides; response (percent of control binding), % at 10 µM; hit rate 5% among 1,700; in the data active means response below about 50% or above about 160%; inactive means in between;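 further: 100% = no compound control and 0% = blank background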
Active calls of the source: *; ? = inconclusive; . = no result given; [ ] = remark or other dose. In the library only some 0.83% were active in any assay of this set; here they are far more common. Unless noted, how the calls were made is not given here.

SMILES	RGS4-Gao reg	RGS16-Gao	ABCB1 block	RGS7-Gao	ABCG2 block	RGS8-Gao reg	Biotin-avidin	RGS8-Gao confirm	RGS7-Gao single	RGS16-Gao single	RGS4-Gao single	RGS19-Gao single	others
CCN1c2ccc(S(=O)(=O)N3CCOCC3)cc2N(Cc2ccc(OC)cc2)C1C (stereo not given)	48.4*	49.5	0.4	49.9*	0.0	58.7*	-0.5	99.9	95.6	95.5	97.2	96.5
O=C(Nc1ccc2c(c1)OCCO2)Nc1ccc2c(c1)OCO2	92.1	93.1	-0.3	98.2	-1.2	97.4	.	.	.	.	.	.
NCCSc1c(-c2ccc(Cl)cc2)[nH]c2ccccc12	103.9	105.7	.	?	.	102.1	.	.	.	.	.	.
COc1ccc(C(CC(=O)O)NS(=O)(=O)c2ccc(C)cc2)cc1OC (stereo not given)	20.9*	12.5*	0.4	11.8*	1.0	12.4*	-0.5	100.0	98.2	98.2	99.8	99.1
O=C(c1ccco1)N1N=C(C2CCCCC2)CC1(O)C(F)(F)F (stereo not given)	99.5	99.6	-1.6	100.8	10.3	99.5	.	.	.	.	.	.
Oc1c(Br)cc(Br)cc1/C=N/N1CCN(Cc2ccccc2)CC1	112.1	103.1	0.1	171.8*[activator]	-1.0	100.9	-0.9	104.1	101.3	105.0	102.3	99.5	RGS-Gao=112.1*
CCOC(=O)c1sc2cc([N+](=O)[O-])cc(SCC(=O)OC)c2c1N	98.7	107.8	2.8	97.5	40.1	98.8	.	.	.	.	.	.
Cc1c(NC(=S)NC(=O)C2CCCCC2)c(=O)n(-c2ccccc2)n1C	7.8*	13.3*	0.8	14.8*	0.9	17.4*	0.8	79.6	67.0*	78.2	77.3	62.5
COc1ccc(C(=O)Nc2ccccc2C(=O)N(Cc2ccco2)C(C(N)=O)C(C)C)cc1 (stereo not given)	225.5*[activator]	332.5	0.6	140.2	1.8	144.0*[activator]	0.7	95.8	78.5	92.3	82.9	104.4
CCOc1ccc(CC2CC(=O)NC2=O)cc1 (stereo not given)	103.3	107.0	0.1	100.4	0.3	102.4	.	.	.	.	.	.
O=C(O)c1cccnc1SCc1cccc(Cl)c1	95.5	93.5	0.1	98.7	0.8	97.6	.	.	.	.	.	.
N#Cc1cc(-c2ccc(Cl)cc2)cnc1Sc1ccccc1	21.1*	1.3*	0.1	14.8*	0.4	12.2*	.	.	.	.	.	.
CC(=O)N1c2c(cc(Br)cc2S(=O)(=O)N2CCN(C(=O)c3ccco3)CC2)CC1C (stereo not given)	101.7	101.6	4.8	100.7	10.4	99.9	.	.	.	.	.	.
CCOc1c(O)ccc(C2NC(=O)N(C)C(C)=C2C(=O)OC)c1[N+](=O)[O-] (stereo not given)	130.4	89.3	-0.2	435.6*[activator]	4.0	80.5	-0.2	97.5	97.6	97.4	97.5	99.8	RGS-Gao=130.4*
O=C(Nc1ccccn1)c1cc2cc([N+](=O)[O-])ccc2s1	101.1	98.8	0.8	100.9	10.7	95.9	.	.	.	.	.	.
COc1ccc(OC)c(NC(=O)C2C3CC4OC(=O)C2C4C3)c1 (stereo not given)	103.6	101.8	0.2	102.3	2.1	101.2	.	.	.	.	.	.
COc1ccc(C(=O)NCc2nnc(SCC(=O)NO)n2Cc2ccccc2)cc1	98.6	103.3	0.2	?	-0.1	102.4	.	.	.	.	.	.
Cc1cccc(-n2ncc3c(N4CCOCC4)ncnc32)c1	64.7	8.8	2.7	62.9	31.8	58.9*	1.6	102.4	105.0	102.9	104.8	93.5	RGS-Gao=64.7*
O=C(COc1ccc(Cl)cc1)NCc1nnc(SCC(=O)Nc2ccc(F)cc2F)o1	103.8	100.6	-0.9	99.3	0.4	99.9	.	.	.	.	.	.
COc1cccc(C(=O)c2c[nH]c(C(=O)NCc3ccco3)c2)c1	105.0	105.5	0.2	103.3	1.4	100.2	.	.	.	.	.	.
CC(C)CCNC(=O)NC(=O)COC(=O)c1cc(S(=O)(=O)N2CCOCC2)ccc1N1CCCCC1	24.6*	15.6*	1.9	12.6*	7.6	11.6*	0.0	96.4	81.2	95.5	90.1	71.3
O=C(NCCc1ccncc1)Nc1ccccc1Cl	88.4	97.0	0.2	194.5*[activator]	1.4	95.1	-0.4	97.4	89.2	96.8	96.9	85.6	RGS-Gao=88.4*
COc1ccc(C(=O)c2c[nH]c(C(=O)NCc3ccco3)c2)cc1	28.6*	1.2*	0.2	20.4*	3.0	17.5*	-1.5	102.7	103.4	105.5	101.5	98.0
COc1ccc(OC)c(C2C(C(=O)Nc3nc4ccccc4s3)=C(C)NC3=C2C(=O)CCC3)c1 (stereo not given)	100.2	100.3	6.4	100.0	10.6	101.5	.	.	.	.	.	.
O=C(NCCc1c[nH]c2ccccc12)/C(=C\c1cccnc1)NC(=O)c1ccccc1F	82.3	86.8	.	?	.	93.7	.	.	.	.	.	.
N#CCCn1c(O)c(N=NC(=O)CNC(=O)c2cccs2)c2ccccc21	119.2	108.9	.	?	.	105.8	.	.	.	.	.	.
